In assay [1] the test system is Enterococcus faecium. The assay is described as follows: Antimicrobial activity against Enterococcus faecium AUS0004 at 15 ug/disk incubated for 20 +/- 4 hrs by agar disk diffusion method. The class given is functional. Particulars: read-out: DIZ.
Assay [2] concerns Enterococcus faecalis. The assay is described as follows: Antimicrobial activity against Enterococcus faecalis ATCC 29212 at 15 ug/disk incubated for 20 +/- 4 hrs by agar disk diffusion method. In kind it is functional. Particulars: read-out: DIZ.
Assay [3] deals with Enterococcus faecium. Kind of assay: Antimicrobial activity against Enterococcus faecium AUS0004 at 10 ug/disk incubated for 20 +/- 4 hrs by agar disk diffusion method. In kind it is functional. The following applies: read-out: DIZ.
For assay [4], the system named is Enterococcus faecalis. Kind of assay: Antimicrobial activity against Enterococcus faecalis ATCC 29212 at 5 ug/disk incubated for 20 +/- 4 hrs by agar disk diffusion method. In kind it is functional. The following applies: read-out: DIZ. On the technique in general: In agar diffusion tests the substance spreads into inoculated agar from a disc or well.
For assay [5], the system named is Enterococcus faecium. The assay is described as follows: Antimicrobial activity against Enterococcus faecium AUS0004 at 5 ug/disk incubated for 20 +/- 4 hrs by agar disk diffusion method. The class given is functional. Particulars: read-out: DIZ.
Assay [6] concerns Enterococcus faecium. The assay is described as follows: Antimicrobial activity against Enterococcus faecium AUS0004 at 30 ug/disk incubated for 20 +/- 4 hrs by agar disk diffusion method. In kind it is functional, organism-based.
The test system of assay [7] is Enterococcus faecalis. The assay is described as follows: Antimicrobial activity against Enterococcus faecalis ATCC 29212 at 30 ug/disk incubated for 20 +/- 4 hrs by agar disk diffusion method. The class given is functional, organism-based.
For assay [8], the system named is Listeria monocytogenes. Kind of assay: Antimicrobial activity against Listeria monocytogenes clinical isolate at 5 ug/disk incubated for 20 +/- 4 hrs by agar disk diffusion method. The class given is functional. The following applies: read-out: DIZ.
Assay [9] deals with Listeria monocytogenes. Kind of assay: Antimicrobial activity against Listeria monocytogenes clinical isolate at 30 ug/disk incubated for 20 +/- 4 hrs by agar disk diffusion method. In kind it is functional. Particulars: read-out: DIZ.
Assay [10] concerns Enterococcus faecium. Kind of assay: Antimicrobial activity against Enterococcus faecium AUS0004 at 50 ug/disk incubated for 20 +/- 4 hrs by agar disk diffusion method. The class given is functional. The following applies: read-out: DIZ. In outline:
(§1)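 Agar disk diffusion on Mueller-Hinton agar swab-seeded from a 0.5 McFarland inoculum (about 10^8 CFU/ml). Cellulose discs got 50 μg compound (10 μl of 5 g/L in DMSO); a 10 μL DMSO disc was the control. Incubated aerobically at 35 ± 2 °C for 20 ± 4 h, then growth-inhibition diameters measured.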

The subject of the next assay is Acinetobacter baumannii. The assay is described as follows: Antimicrobial activity against Acinetobacter baumannii clinical isolate at 50 ug/disk incubated for 20 +/- 4 hrs by agar disk diffusion method. Particulars: read-out: DIZ. The class given is functional. In a few lines:
as §1

A further assay deals with Bacillus subtilis. The assay is described as follows: Antimicrobial activity against Bacillus subtilis clinical isolate at 50 ug/disk incubated for 20 +/- 4 hrs by agar disk diffusion method. In kind it is functional. The following applies: read-out: DIZ. In a few lines:
as §1

Assay [11] deals with Enterococcus faecium. The assay is described as follows: Antimicrobial activity against Enterococcus faecium HM1070 at 50 ug/disk incubated for 20 +/- 4 hrs by agar disk diffusion method. The following applies: read-out: DIZ. The class given is functional. In outline:
as §1

Assay [12] concerns Enterococcus faecalis. Kind of assay: Antimicrobial activity against Enterococcus faecalis ATCC 29212 at 50 ug/disk incubated for 20 +/- 4 hrs by agar disk diffusion method. The class given is functional. The following applies: read-out: DIZ. In outline:
as §1

The test system of another assay is Kocuria rhizophila. Kind of assay: Antimicrobial activity against Kocuria rhizophila clinical isolate at 50 ug/disk incubated for 20 +/- 4 hrs by agar disk diffusion method. Particulars: read-out: DIZ. In kind it is functional. In outline: as §1
The next assay relates to Enterobacter cloacae. The assay is described as follows: Antimicrobial activity against Enterobacter cloacae clinical isolate at 50 ug/disk incubated for 20 +/- 4 hrs by agar disk diffusion method. In kind it is functional. Particulars: read-out: DIZ. In outline: as §1
The subject of another assay is Pseudomonas aeruginosa. Kind of assay: Antimicrobial activity against Pseudomonas aeruginosa clinical isolate at 50 ug/disk incubated for 20 +/- 4 hrs by agar disk diffusion method. In kind it is functional. The following applies: read-out: DIZ. In a few lines: as §1
For another assay, the system named is Clostridium perfringens. The assay is described as follows: Antimicrobial activity against Clostridium perfringens clinical isolate at 50 ug/disk incubated for 20 +/- 4 hrs by agar disk diffusion method. Particulars: read-out: DIZ. The class given is functional. In outline:
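Agar disk diffusion on MH agar with 5% horse blood (MHF), surface-seeded by swab from a 0.5 McFarland inoculum (about 10^8 CFU/ml). Cellulose discs received 10 μl of a 5 g/L DMSO solution (50 μg). A DMSO-only disc served as control. Anaerobic incubation at 35 ± 2 °C for 20 ± 4 h; growth-inhibition diameter measured in mm.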

The subject of a further assay is Klebsiella pneumoniae. Kind of assay: Antimicrobial activity against Klebsiella pneumoniae clinical isolate at 50 ug/disk incubated for 20 +/- 4 hrs by agar disk diffusion method. Particulars: read-out: DIZ. The class given is functional. In a few lines: as §1
In assay [13] the test system is Listeria monocytogenes. The assay is described as follows: Antimicrobial activity against Listeria monocytogenes clinical isolate at 50 ug/disk incubated for 20 +/- 4 hrs by agar disk diffusion method. In kind it is functional. The following applies: read-out: DIZ. In a few lines:
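Disk diffusion on MH agar with 5% horse blood, seeded by swab from a 0.5 McFarland suspension. Discs held 50 μg compound from a 5 g/L DMSO solution, with a DMSO-only control disc. Aerobic incubation at 35 ± 2 °C for 20 ± 4 h; inhibition zone diameter read.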

Assay [14] concerns Escherichia coli. The assay is described as follows: Antimicrobial activity against Escherichia coli ATCC 25922 at 50 ug/disk incubated for 20 +/- 4 hrs by agar disk diffusion method. The class given is functional. The following applies: read-out: DIZ. In a few lines: as §1
In a further assay the test system is Streptococcus pyogenes. The assay is described as follows: Antimicrobial activity against Streptococcus pyogenes clinical isolate at 50 ug/disk incubated for 20 +/- 4 hrs by agar disk diffusion method. The following applies: read-out: DIZ. The class given is functional. In outline:
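Plates of MH + 5% horse blood were swabbed with a 0.5 McFarland inoculum and received discs with 50 μg compound (from 5 g/L in DMSO) plus a 10 μL DMSO control disc. Incubation at 35 ± 2 °C aerobically with 5% CO2 for 20 ± 4 h, then zone diameters measured.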

In a further assay the test system is Bacteroides fragilis. Kind of assay: Antimicrobial activity against Bacteroides fragilis ATCC 25285 at 50 ug/disk incubated for 20 +/- 4 hrs by agar disk diffusion method. In kind it is functional. Particulars: read-out: DIZ. In outline:
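Anaerobic disk diffusion: MH agar + 5% horse blood seeded from a 0.5 McFarland swab, with discs of 50 μg compound (10 μl of 5 g/L DMSO solution) and a DMSO control disc. Kept at 35 ± 2 °C under anaerobic conditions for 20 ± 4 h; inhibition diameters recorded.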

In assay [15] the test system is Escherichia coli. The assay is described as follows: Antimicrobial activity against Escherichia coli clinical isolate at 50 ug/disk incubated for 20 +/- 4 hrs by agar disk diffusion method. In kind it is functional. Particulars: read-out: DIZ. In a few lines: as §1
The next assay has as its system Staphylococcus aureus. The assay is described as follows: Antimicrobial activity against Staphylococcus aureus ATCC 29213 at 50 ug/disk incubated for 20 +/- 4 hrs by agar disk diffusion method. The class given is functional. The following applies: read-out: DIZ. In outline:
as §1

Assay [16] has as its system Enterococcus faecium. The assay is described as follows: Antimicrobial activity against Enterococcus faecium AUS0004 at 2 ug/disk incubated for 20 +/- 4 hrs by agar disk diffusion method. In kind it is functional. The following applies: read-out: DIZ.
In assay [17] the test system is Enterococcus faecium. The assay is described as follows: Antimicrobial activity against Enterococcus faecium AUS0004 at 300 ug/disk incubated for 20 +/- 4 hrs by agar disk diffusion method. The class given is functional. The following applies: read-out: DIZ.
In assay [18] the test system is Enterococcus faecalis. The assay is described as follows: Antimicrobial activity against Enterococcus faecalis ATCC 29212 at 300 ug/disk incubated for 20 +/- 4 hrs by agar disk diffusion method. In kind it is functional. Particulars: read-out: DIZ.
Assay [19] relates to Listeria monocytogenes. The assay is described as follows: Antimicrobial activity against Listeria monocytogenes clinical isolate at 200 ug/disk incubated for 20 +/- 4 hrs by agar disk diffusion method. The class given is functional. The following applies: read-out: DIZ.

Consider `CC[C@H]1OC(=O)[C@H](C)[C@@H](O[C@H]2C[C@@](C)(OC)[C@@H](O)[C@H](C)O2)[C@H](C)[C@@H](O[C@@H]2O[C@H](C)C[C@H](N(C)C)[C@H]2O)[C@](C)(O)C[C@@H](C)C(=O)[C@H](C)[C@@H](O)[C@]1(C)O` [ERYTHROMYCIN], for which the zone of inhibition at 15 µg/disc in the assay on Enterococcus faecium [1] worked out at 6 mm; in the assay on Enterococcus faecalis [2] it was 20 mm.

Consider `C[C@@H](O)[C@H]1C(=O)N2C(C(=O)O)=C(SCCNC=N)C[C@H]12` [IMIPENEM ANHYDROUS], for which, in the assay with Enterococcus faecium [3], the zone of inhibition at 10 µg/disc was 6 mm.

Turning to `CO[C@H]1/C=C/O[C@@]2(C)Oc3c(C)c(O)c4c(O)c(c(/C=N/N5CCN(C)CC5)c(O)c4c3C2=O)NC(=O)/C(C)=C\C=C\[C@H](C)[C@H](O)[C@@H](C)[C@@H](O)[C@@H](C)[C@H](OC(C)=O)[C@@H]1C` [RIFAMPIN], the figures for the zone of inhibition at 5 µg/disc in the assay with Enterococcus faecalis [4] and in the assay with Enterococcus faecium [5] were 21 mm and 9 mm, respectively.

With GENTAMICIN, the inhibition zone (IZ) with Enterococcus faecium [6] is 17 mm; in the assay with Enterococcus faecalis [7] it was 14 mm.

Take `CC1COc2c(N3CCN(C)CC3)c(F)cc3c(=O)c(C(=O)O)cn1c23` (centres undefined) [OFLOXACIN]: the zone of inhibition at 5 µg/disc in the assay on Listeria monocytogenes [8] is 21 mm.

`CO[C@@]1(NC(=O)[C@H](C(=O)O)c2ccc(O)cc2)C(=O)N2C(C(=O)O)=C(CSc3nnnn3C)CO[C@@H]21`: the zone of inhibition at 30 µg/disc in the assay with Listeria monocytogenes [9] is 15 mm.

As for `O=C(Nc1nnc(-c2ccc(C(F)(F)F)cc2)o1)c1ccc(Cl)cc1`, the zone of inhibition at 50 µg/disc in the assay with Enterococcus faecium [10] was determined as 9 mm; in the assay with Acinetobacter baumannii, 6 mm; in the assay on Bacillus subtilis, 13 mm; in the assay on Enterococcus faecium [11], 11 mm; in the assay with Enterococcus faecalis [12] it was 10 mm; in the assay with Kocuria rhizophila it was 14 mm. In addition, the zone of inhibition at 50 µg/disc in the assay on Enterobacter cloacae worked out at 6 mm; in the assay on Pseudomonas aeruginosa it was 6 mm; with Clostridium perfringens it was 6 mm; with Klebsiella pneumoniae, 6 mm; with Listeria monocytogenes [13], 16 mm; with Escherichia coli [14] it was 6 mm. The zone of inhibition at 50 µg/disc in the assay on Streptococcus pyogenes came to 6 mm; in the assay with Bacteroides fragilis, 9 mm; with Escherichia coli [15], 6 mm; in the assay on Staphylococcus aureus, 9 mm.

`CC1(C)S[C@@H]2[C@H](NC(=O)[C@H](N)c3ccccc3)C(=O)N2[C@H]1C(=O)O` [AMPICILLIN]: the zone of inhibition at 2 µg/disc in the assay with Enterococcus faecium [16] worked out at 6 mm.

Regarding `CN[C@@H]1[C@H](O[C@H]2[C@H](O[C@H]3[C@H](O)[C@@H](O)[C@H](N=C(N)N)[C@@H](O)[C@@H]3N=C(N)N)O[C@@H](C)[C@]2(O)C=O)O[C@@H](CO)[C@H](O)[C@H]1O` [STREPTOMYCIN], the zone of inhibition at 300 µg/disc in the assay on Enterococcus faecium [17] came out at 22 mm; in the assay on Enterococcus faecalis [18], 16 mm.

As for `C[C@@H]1O[C@@H]1P(=O)(O)O` [FOSFOMYCIN], in the assay on Listeria monocytogenes [19], the zone of inhibition at 200 µg/disc amounted to 6 mm.

The record behind these values is ChEMBL document CHEMBL4364345, “Synthesis and evaluation of 1,3,4-oxadiazole derivatives for development as broad-spectrum antibiotics” (Bioorg Med Chem, 2019).
